The source of these data is ChEMBL document CHEMBL4477254, “Synthesis and biological evaluation of some novel triazole hybrids of curcumin mimics and their selective anticancer activity against breast and prostate cancer cell lines” (Bioorg Med Chem Lett, 2016).

Data set [1] has as its system MCF7. The experiment in a line: Cytotoxicity against human MCF7 cells assessed as decrease in cell viability after 24 hrs by MTT assay. It is filed as functional, cell-based. Conditions: MCF7, 24 h. In outline:
(§1)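 Cell viability by MTT after 24 h compound exposure; curcumin as standard. IC50 in µM from three independent experiments, expressed as mean ± SE.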
For orientation: Tetrazolium assays rely on reduction of a dye to a coloured formazan, in cell work by metabolically active cells.

For data set [2], the system named is MDA-MB-231. As to the kind of experiment: Cytotoxicity against human MDA-MB-231 cells assessed as decrease in cell viability after 24 hrs by MTT assay. The data set is classed as functional, cell-based. The following applies: MDA-MB-231, 24 h. In outline:
as §1

The test system of data set [3] is 4T1. The experiment in a line: Cytotoxicity against mouse 4T1 cells assessed as decrease in cell viability after 24 hrs by MTT assay. The data set is classed as functional, cell-based. The following applies: 4T1, 24 h. The procedure, abridged:
as §1

Data set [4] deals with PC-3. The experiment in a line: Cytotoxicity against human PC3 cells assessed as decrease in cell viability after 24 hrs by MTT assay. It is filed as functional, cell-based. The following applies: PC-3, 24 h. The procedure, abridged:
as §1

In data set [5] the test system is DU-145. The experiment in a line: Cytotoxicity against human DU145 cells assessed as decrease in cell viability after 24 hrs by MTT assay. It is filed as functional, cell-based. The following applies: DU-145, 24 h. The procedure, abridged: as §1
The next data set concerns HEK293. The experiment in a line: Cytotoxicity against human HEK293 cells assessed as decrease in cell viability after 24 hrs by MTT assay. The data set is classed as cell-based. Conditions: HEK293, 24 h. In outline:
as §1

The test system of data set [6] is MCF7. The experiment in a line: Inhibition of colony formation in human MCF7 cells at 3 to 6 uM incubated for 24 hrs measured till day 7 by crystal violet staining based assay. The data set is classed as functional, cell-based. The procedure, abridged:
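Cells were treated with a range of concentrations for 24 h. The medium was then replaced with complete medium and cells were grown for 7 days. Colonies were stained with 0.1% crystal violet.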

In data set [7] the test system is MCF7. The experiment in a line: Cell cycle arrest in human MCF7 cells assessed as increase in cells at S phase after 24 hrs by propidium iodide staining based flow cytometry. It is filed as functional. The procedure, abridged: (§2)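 Cells treated 24 h with test compound, MCF-7 at various concentrations and PC-3 at various concentrations; cells harvested, stained with propidium iodide and acquired by flow cytometry for cell cycle phase distribution.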
In general terms: Flow cytometry measures light scatter and fluorescence of single cells or particles in a stream.

Data set [8] deals with MCF7. The experiment in a line: Cell cycle arrest in human MCF7 cells assessed as accumulation at G2/M phase at 3 uM after 24 hrs by propidium iodide staining based flow cytometry (reference value: 20.30%). The data set is classed as functional. The procedure, abridged: as §2
Data set [9] deals with MCF7. As to the kind of experiment: Cell cycle arrest in human MCF7 cells assessed as accumulation at G2/M phase at 6 uM after 24 hrs by propidium iodide staining based flow cytometry (reference value: 20.30%). It is filed as functional. The procedure, abridged: as §2
The subject of data set [10] is MCF7. The experiment in a line: Cell cycle arrest in human MCF7 cells assessed as accumulation at G2/M phase at 9 uM after 24 hrs by propidium iodide staining based flow cytometry (reference value: 20.30%). The data set is classed as functional. The procedure, abridged:
as §2

Data set [11] concerns MCF7. As to the kind of experiment: Induction of apoptosis in human MCF7 cells assessed as necrotic cells at 6 uM after 24 hrs by annexin V-FITC/propidium iodide staining based flow cytometry (reference value: 4.76%). It is filed as functional. In outline:
(§3)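 Apoptosis by Annexin V-FITC/PI dual staining: MCF-7 cells treated 24 h at 3, 6 and 9 µM, then harvested, stained and acquired by flow cytometry; early apoptotic = AnnexinV+/PI−, live = AnnexinV−/PI−, necrotic = AnnexinV−/PI+.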

Data set [12] deals with MCF7. The experiment in a line: Induction of apoptosis in human MCF7 cells assessed as increase in early apoptotic cells after 24 hrs by annexin V-FITC/propidium iodide staining based flow cytometry. The data set is classed as functional, cell-based. In outline: as §3
Data set [13] has as its system MCF7. As to the kind of experiment: Induction of mitochondrial membrane depolarization in human MCF7 cells at 3 uM after 24 hrs by JC-1 staining based flow cytometry (reference value: 11%). The data set is classed as functional.
Data set [14] can be described thus: Stability of the compound in simulated gastric fluid assessed as compound remaining after 1 hr at 37 degC by UPLC analysis. It is filed as ADME. Conditions: read-out: Stability.
The test system of data set [15] is MCF7. As to the kind of experiment: Increase in Bax expression in human MCF7 cells at 3 to 9 uM after 24 hrs by Western blot analysis. The data set is classed as functional, cell-based. In outline:
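MCF-7 or PC-3 cells treated with compound for 24 h, harvested; PCNA, Bax and Bcl-2 protein expression checked by Western blotting.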
Background: A western blot detects proteins with antibodies after separation by electrophoresis.

Data set [16] is described as follows: Stability of the compound in simulated intestinal fluid assessed as compound remaining after 2 hrs at 37 degC by UPLC analysis. The data set is classed as ADME. Conditions: read-out: Stability.
Data set [17] is described as follows: Stability in rat plasma assessed as compound remaining after 2 hrs at 37 degC by UPLC analysis. Conditions: read-out: Stability. It is filed as ADME, cell-free. The procedure, abridged:
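Compound was incubated in plasma, and the percentage remaining intact was calculated at time points up to 2 h.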

The nature of data set [18]: Solubility of the compound in distilled water after 24 hrs by HPLC based shake flask method. It is filed as physicochemical.
The nature of data set [19]: Protein binding in rat plasma at 8 ug/ml after 15 mins by UPLC based charcoal adsorption method. Conditions: read-out: PPB (converted). It is filed as ADME, cell-free.
Data set [20] has as its system DU-145. The experiment in a line: Potency index, ratio of curcumin IC50 to compound IC50 in human DU145 cells. It is filed as functional. In outline:
(§4)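 IC50 came from an MTT viability assay after 24 h compound exposure, with curcumin run as the standard. Values are mean ± SE of three independent experiments. The index is the curcumin IC50 divided by the compound IC50 in the same cell line.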

In data set [21] the test system is PC-3. The experiment in a line: Potency index, ratio of curcumin IC50 to compound IC50 in human PC3 cells. It is filed as functional. In outline: as §4
Data set [22] has as its system MDA-MB-231. The experiment in a line: Potency index, ratio of curcumin IC50 to compound IC50 in human MDA-MB-231 cells. It is filed as functional. The procedure, abridged: as §4
The test system of data set [23] is 4T1. The experiment in a line: Potency index, ratio of curcumin IC50 to compound IC50 in mouse 4T1 cells. It is filed as functional. In outline:
as §4

The test system of data set [24] is PC-3. As to the kind of experiment: Cell cycle arrest in human PC3 cells assessed as accumulation at G0/G1 phase at 8.8 uM after 24 hrs by propidium iodide staining based flow cytometry (reference value: 72.73%). The data set is classed as functional. The procedure, abridged: as §2
Data set [25] deals with PC-3. As to the kind of experiment: Induction of morphological changes in human PC3 cells assessed as decrease in cell number at 2.4 to 8.8 uM after 24 hrs by phase contrast microscopy. It is filed as functional, cell-based. The procedure, abridged: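 Cells were exposed to a range of concentrations for 24 h. Cell number and morphology, including detachment from the surface, were assessed by phase-contrast microscopy at 10X magnification.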

The subject of data set [26] is PC-3. As to the kind of experiment: Induction of apoptosis in human PC3 cells assessed as early apoptotic cells at 4.8 uM after 24 hrs by annexin V-FITC/propidium iodide staining based flow cytometry (reference value: 4.44%). The data set is classed as functional. In outline:
(§5)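 MCF-7 cells exposed to 3, 6 or 9 μM and PC-3 cells to 4.8 or 8.8 μM for 24 h, then harvested and dual-stained with Annexin V-FITC/PI and read by flow cytometry. Gates: live AnnexinV⁻/PI⁻, early apoptotic AnnexinV⁺/PI⁻, necrotic AnnexinV⁻/PI⁺.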

For data set [27], the system named is PC-3. As to the kind of experiment: Induction of apoptosis in human PC3 cells assessed as late apoptotic cells at 4.8 uM after 24 hrs by annexin V-FITC/propidium iodide staining based flow cytometry (reference value: 0.80%). The data set is classed as functional. In outline:
as §5

Data set [28] has as its system PC-3. The experiment in a line: Induction of apoptosis in human PC3 cells assessed as necrotic cells at 4.8 uM after 24 hrs by annexin V-FITC/propidium iodide staining based flow cytometry (reference value: 2.52%). It is filed as functional. The procedure, abridged:
as §5

For data set [29], the system named is PC-3. As to the kind of experiment: Induction of apoptosis in human PC3 cells assessed as viable cells at 8.8 uM after 24 hrs by annexin V-FITC/propidium iodide staining based flow cytometry (reference value: 92.24%). It is filed as functional. The following applies: PC-3, 24 h, read-out: Activity. The procedure, abridged:
as §5

Data set [30] has as its system PC-3. The experiment in a line: Induction of apoptosis in human PC3 cells assessed as decrease in live cells after 24 hrs by annexin V-FITC/propidium iodide staining based flow cytometry. It is filed as functional, cell-based. In outline:
as §5

Data set [31] concerns PC-3. The experiment in a line: Induction of mitochondrial membrane depolarization in human PC3 cells at 4.8 uM after 24 hrs by JC-1 staining based flow cytometry (reference value: 4.51%). The data set is classed as functional.
Data set [32] is described as follows: Intrinsic clearance in liver microsomes (unknown origin) assessed per mg of protein at 8 ug/ml in presence of NADPH by UPLC analysis. It is filed as ADME, Microsome.

The structures appear in SMILES notation. ≈ marks a conversion by molar mass, not a printed value. Calls of active or inactive are those of the source. The rule behind the calls is not given here. A value given as a limit tells only on which side of the number the result lay.

As usually defined, the IC50 is the concentration that inhibits the measured activity by half. What is called solubility (thermodynamic) is solubility found after equilibrating the solid with the medium.

Take `O=C1/C(=C/c2ccccc2F)CN(Cc2cn(Cc3ccc(F)cc3)nn2)C/C1=C\c1ccccc1F`: the IC50 worked out at 6 µM with MCF7 [1]; 10 µM with MDA-MB-231 [2]; 6.4 µM in the data set with 4T1 [3]; 19.4 µM in the data set with PC-3 [4]; 8.7 µM with DU-145 [5]; 46 µM with HEK293. Besides, in the data set with MCF7 [6], the inhibition result was “Active”. Moreover, the Activity entry with MCF7 [7] is “Dose-dependent effect”; in the data set on MCF7 [8], 25.7%; in the data set on MCF7 [9] it was 43.6%; with MCF7 [10], 35.11%; in the data set with MCF7 [11] it was 4.28%; with MCF7 [12], “Dose-dependent effect”. The Activity in the data set with MCF7 [13] worked out at 66.45%. Also, the remaining at 1 h in [14] was 85%. For the same compound, the result with MCF7 [15] was Active. In addition, the remaining at 2 h in data set [16] was 65%; in data set [17] it was 96%. This compound gave a thermodynamic solubility at 24 h in [18] of 2.08 µg/mL (≈ 4.16 µM). For the same compound, in [19], the fraction unbound at 0.25 h, 8 ug/ml was 0.188. Further, the Ratio IC50 is not above 9.5 in the data set with DU-145 [20], “<=5.7” in the data set on PC-3 [21], “<=8.3” in the data set with MDA-MB-231 [22] and “<=9.3” in the data set on 4T1 [23].

As to `Cc1ccc(/C=C2\CN(Cc3cn(Cc4ccccc4F)nn3)C/C(=C\c3ccc(C)cc3)C2=O)cc1`, the IC50 is 28.7 µM with MCF7 [1]; 10 µM in the data set on MDA-MB-231 [2]; 18 µM with 4T1 [3]; 8.8 µM in the data set on PC-3 [4]; 9.5 µM with DU-145 [5]; more than 100 µM in the data set on HEK293. Also, the Activity was 67.5% in the data set with PC-3 [24]; 13.02% in the data set on PC-3 [26]; 0.81% in the data set with PC-3 [27]; 0.91% with PC-3 [28]; “Dose-dependent effect” in the data set with PC-3 [30]; 29.85% in the data set on PC-3 [31]. Also, the result in the data set on PC-3 [25] was Active. For the same compound, in the data set on PC-3 [29], the viability at 8.8 µM is 80.8%. Also, the remaining at 1 h in [14] is 92%. Moreover, the remaining at 2 h was 30% in data set [16] and 90% in data set [17]. Also, the solubility (thermodynamic) at 24 h in [18] was 1.12 µg/mL (≈ 2.27 µM). Besides, the fraction unbound at 0.25 h, 8 ug/ml in data set [19] was 0.0301. The Ratio IC50 with DU-145 [20] is not above 9.5; in the data set on PC-3 [21], “<=5.7”; with MDA-MB-231 [22] it was “<=8.3”; in the data set on 4T1 [23], “<=9.3”. Moreover, the CLint in data set [32] was 87 µL/min/mg.
